Source: PubChem BioAssay
Results filed as inconclusive are left out. Calls of active or inactive are those of the source.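 Rule for the calls, unless noted: active = RAM network inhibition above 8.4% in each of two replicates, 3 SD over the compound average; inconclusive = above 8.4% inhibition in only one replicate; inactive = 8.4% inhibition or less in each replicate.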

Tests used:
[1] = S. cerevisiae growth inhibition in permissive medium (OD615), pilot counter-assay for S. cerevisiae lifespan shortening project, permissive growth control (AID 705;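 active = growth inhibition above 25% in both replicates, a cutoff set 3 SD above the mean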); settings: OD615, 24 h, at 10 µM, hits give high values
Procedure, shortened: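 System: S. cerevisiae with engineered DeaD lifespan system / Measured by: absorbance (optical density) at 615 nm / Read-out: reduction in yeast growth (OD615) / Times: 4 h cell pre-growth, 24 h exposure at 30 °C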

[2] = S. cerevisiae growth inhibition in restrictive medium, OD615, pilot screen, restrictive growth control, yeast lifespan reduction project (AID 706;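 active = growth inhibition above a set limit, 3 SD over mean compound inhibition, in both replicates, cut at about 43% in these data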;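 note: modified DeaD lifespan yeast strain shifted to restrictive glucose medium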); settings: OD615, 48 h, at 10 µM, hits give high values
Procedure, shortened: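 System: Engineered S. cerevisiae DeaD strain | Buffer or medium: Glucose-based CSMM-D restrictive medium | Schedule: 4 h pre-incubation, 48 h exposure at 30 °C | Technique: Optical density at 615 nm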

[3] = doxorubicin toxicity protection in MRP-1 cells – H69AR cells, CellTiter-Glo, duplicate, MRP-1 activator project, pilot screen (AID 807;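 active = viability increase at or above a cutoff of the median across tested compounds plus 3 SD, cut at about 8.5% in these data, passing the limit was not always enough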;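 note: compound pretreatment 18-22 h then 72 h combined with doxorubicin; 0% = doxorubicin alone and 100% = vehicle without doxorubicin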); settings: H69AR viability with doxorubicin, CellTiter-Glo luminescence; at 10 µM; hits give high values
[4] = viability of PTEN-null HCT116 cells – cell-based, HCT116 clonal line, CellTiter-Glo, pilot screen (AID 824;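 active = viability at or below 27.92% in each of two runs, the all-compound median minus 4 SD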;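 note: 0% = 20 µM Hyamine control and 100% = vehicle cell control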); settings: HCT116 PTEN-deleted viability, 60 h, at 10 µM, hits give low values
[5] = RAM signaling pathway blockade in yeast – S. cerevisiae, Pdr1DBD-CYC8 efflux-inhibited sensitized strain, primary screen (AID 1298);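 note: 0% = DMSO untreated cells without growth and 100% = 10 µM 1-NA-PP1 full growth; higher means more yeast growth rescued from 5-FOA killing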; settings: S. cerevisiae cbk1-as DSE1-URA3 strain, 5-FOA growth OD615, 2 d; at 50 µM; hits give high values
[6] = viability of HCT116 without oncogenic beta-catenin – human colon tumor cells, pilot screen (AID 823;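 active = cell viability at or below a set limit in both duplicate runs, the limit being the all-compound median minus 4 SD, cut at about 23% in these data, passing the limit was not always enough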;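 note: 0% = wells killed by 20 µM Hyamine and 100% = untreated DMSO cell wells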); settings: HCT116 beta-catenin knockout viability, CellTiter-Glo, 60 h; at 10 µM; hits give low values
[7] = RAM pathway blockade in budding yeast – dse1pr::URA3 reporter, 5-FOA selection, pilot screen (AID 869;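 active = inhibition over a set limit, the all-compound mean plus 3 SD, in both replicate runs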;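 note: 0% = DMSO wells with no growth and 100% = 10 µM 1-NA-PP1 with full growth; RAM network block rescues cells from 5-FOA so hits raise OD615 growth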); settings: S. cerevisiae dse1pr::URA3 5-FOA growth, OD615, 2 d; at 10 µM; hits give high values; strain carries analog-sensitive mutant Cbk1 kinase

CC(=O)c1ccc(C(=O)Nc2nnc(-c3ccc(Cl)cc3)o2)cc1
active: viability [4] 22.3%
inactive: growth inhibition [1] -1.45% | growth inhibition [2] 17% | viability increase [3] -3.75% | RAM network inhibition [5] 2.8%

Cc1nc2c3c4c(sc3n3c(SCC(=O)NCc5ccco5)nnc3n2n1)COC(C)(C)C4
inactive: growth inhibition [1] -15.2% | growth inhibition [2] 3.31% | viability increase [3] -6.89% | viability [6] 88.7% | inhibition [7] 1.85% | RAM network inhibition [5] 5.05%

COc1ccc(NS(=O)(=O)c2cccc(-c3nnc4n3CCCCC4)c2)cc1
inactive: growth inhibition [1] -9.52% | growth inhibition [2] 10.2% | viability increase [3] -3.38% | viability [6] 92.6% | inhibition [7] 1.11% | RAM network inhibition [5] 1.97%

O=C(CNC(=O)c1ccco1)OCc1ccc(Cl)cc1
inactive: growth inhibition [1] -3.76% | growth inhibition [2] 2.92% | viability increase [3] -2.32% | viability [4] 102% | inhibition [7] 0.375% | RAM network inhibition [5] 0.25%

c1cncc(CNc2nc(N3CCOCC3)nc(N3CCOCC3)n2)c1
inactive: growth inhibition [1] -10.4% | growth inhibition [2] 1.83% | viability increase [3] -2.97% | viability [4] 91.8% | inhibition [7] 1.27% | RAM network inhibition [5] 1.95%

COC(=O)c1cn(NC(=O)c2cnccn2)c(=O)c2ccccc12
inactive: growth inhibition [1] -5.4% | growth inhibition [2] 16.9% | viability increase [3] 2.86% | viability [6] 27.8% | inhibition [7] 1.15% | RAM network inhibition [5] -0.31%

COc1ccc(Nc2ncnc3c2cnn3Cc2ccccc2)cc1
inactive: growth inhibition [1] -28.7% | growth inhibition [2] 3.04% | viability increase [3] 1.14% | viability [6] 88.9% | inhibition [7] 1% | RAM network inhibition [5] 3.74%

Nn1c(SCC(=O)NC2CCCCC2)nnc1-c1ccccc1
inactive: growth inhibition [1] -25.7% | growth inhibition [2] 8.66% | viability increase [3] -1.37% | viability [6] 98.8% | inhibition [7] 2.28% | RAM network inhibition [5] 4.63%

COc1ccccc1CC(=O)Nc1ccc(-c2nnc(-c3ccco3)o2)cc1
inactive: growth inhibition [1] -3.64% | growth inhibition [2] 8.35% | viability increase [3] -2.58% | viability [4] 77.7% | RAM network inhibition [5] 8.02%

CCc1ccc(-c2nc(CSCC(=O)N3CCN(c4ncccn4)CC3)c(C)o2)cc1
inactive: growth inhibition [1] -2.9% | growth inhibition [2] -2.11% | viability increase [3] -3.72% | viability [4] 52.6% | RAM network inhibition [5] 7.89%

CCCn1c(CN2CCN(c3cccc(Cl)c3)CC2)nc2c1c(=O)n(C)c(=O)n2C
inactive: growth inhibition [1] -4.45% | growth inhibition [2] -8.51% | viability increase [3] -4.06% | viability [4] 54% | RAM network inhibition [5] 1.38%

C[C@@H](NC(=O)c1coc(=O)c(Br)c1)c1ccccc1
inactive: growth inhibition [1] -24.5% | growth inhibition [2] 3.37% | viability increase [3] -8.28% | viability [6] 63.7% | inhibition [7] 3.79% | RAM network inhibition [5] 7.48%

CCCCS(=O)CC(CS(=O)CCCC)OC(=O)c1ccc(C)cc1 (stereo not given)
inactive: growth inhibition [1] -10.6% | growth inhibition [2] -7.7% | viability increase [3] -1.14% | viability [4] 96.3% | inhibition [7] 1.73% | RAM network inhibition [5] 0.87%

O=C1C2C3C=CC(C3)C2C(=O)N1CCN1CCN(S(=O)(=O)c2ccc3ccccc3c2)CC1 (stereo not given)
inactive: growth inhibition [1] -8.82% | growth inhibition [2] 0.84% | viability increase [3] -5.03% | viability [4] 83.5% | inhibition [7] 1.27% | RAM network inhibition [5] 3.68%

CCOC(=O)c1c(NC(=O)c2ccc(Cl)s2)sc(C)c1C
inactive: growth inhibition [1] -6.9% | growth inhibition [2] -11.2% | viability increase [3] -8.89% | inhibition [7] 2.4% | RAM network inhibition [5] 5.6%
active: viability [6] 12.6%

COc1ccccc1N1CCN(CC(=O)Nc2cc(C)nn2-c2nc(C)cc(C)n2)CC1
active: viability [6] 19.6%
inactive: growth inhibition [1] -5.77% | growth inhibition [2] -18.8% | viability increase [3] -7.06% | inhibition [7] 1.77% | RAM network inhibition [5] 6.51%

CCOC(=O)CNC(=O)c1cn(CC)c(=O)c2cc(OC)c(OC)cc12
inactive: growth inhibition [1] -14.4% | growth inhibition [2] -5.67% | viability increase [3] -2.48% | viability [6] 103% | inhibition [7] 2.65% | RAM network inhibition [5] 2.7%

Cc1ccc(C(=O)c2cn[nH]c2-c2cc(Cl)ccc2O)cc1
inactive: growth inhibition [1] 7.61% | growth inhibition [2] 1.2% | viability increase [3] -0.14% | viability [6] 95.7% | inhibition [7] 1.08% | RAM network inhibition [5] -1.14%

c1cncc(CNc2c3c(nc4nnnn24)CCCC3)c1
inactive: growth inhibition [1] -7.77% | growth inhibition [2] -8.93% | viability increase [3] -2.59% | viability [6] 90% | inhibition [7] 0.45% | RAM network inhibition [5] -0.36%

CCN1CCN(CCNC(=O)C2CCCN(Cc3nc(-c4cccc(Cl)c4)oc3C)C2)CC1 (stereo not given)
inactive: growth inhibition [1] -9.33% | growth inhibition [2] -13.1% | viability increase [3] -6.96% | viability [4] 35% | inhibition [7] -1.05% | RAM network inhibition [5] 0.71%

Cc1nc2ccccc2c(=O)n1CCCO
inactive: growth inhibition [1] -2.92% | growth inhibition [2] 0.055% | viability increase [3] -2.52% | viability [4] 96% | inhibition [7] 2.77% | RAM network inhibition [5] 3.03%

COCCCNC(=O)c1cn(C)c(=O)c2cc(OC)c(OC)cc12
inactive: growth inhibition [1] -8.69% | growth inhibition [2] -8.96% | viability increase [3] -2.69% | viability [4] 103% | inhibition [7] 1.8% | RAM network inhibition [5] 0.56%

CC(=O)Nc1c(C(=O)c2ccc(F)cc2)oc2ccccc12
inactive: growth inhibition [1] -23.1% | growth inhibition [2] -4.12% | viability increase [3] -3.23% | viability [6] 87.4% | inhibition [7] 2.3% | RAM network inhibition [5] 7.49%

Cc1ccc(OCC(O)CN2CCN(c3ccccc3)CC2)cc1 (stereo not given)
inactive: growth inhibition [1] -3.02% | growth inhibition [2] -2.13% | viability increase [3] -0.7% | viability [4] 99.9% | inhibition [7] 1.23% | RAM network inhibition [5] 7.87%

CN(C)CCCNC(=O)CC(c1ccc(F)cc1)c1ccco1 (stereo not given)
inactive: growth inhibition [1] -28.8% | growth inhibition [2] 0.42% | viability increase [3] -2.97% | viability [6] 77.9% | inhibition [7] 0.69% | RAM network inhibition [5] 5.45%

Cc1cccc(-n2ncc3c(NCc4ccccc4)ncnc32)c1
inactive: growth inhibition [1] 5.07% | growth inhibition [2] 12.1% | viability increase [3] -5.25% | viability [4] 31.8% | inhibition [7] 1.38% | RAM network inhibition [5] 11.8%

CCC(C)C1C(C#N)=C(N)Oc2n[nH]c(C)c21 (stereo not given)
inactive: growth inhibition [1] -0.17% | growth inhibition [2] 7.77% | viability increase [3] -7.71% | viability [4] 62.9% | inhibition [7] 0.79% | RAM network inhibition [5] 6.1%

CC(=O)c1c(C)n(-c2ccc(N(C)C)cc2)c2ccc(OCC(N)=O)cc12
inactive: growth inhibition [1] -8.79% | growth inhibition [2] -6.18% | viability increase [3] -4.87% | viability [6] 84.8% | inhibition [7] 2.3% | RAM network inhibition [5] 6.29%

C#CCN1C(=O)C(O)(CC(=O)c2ccc(OC)c(OC)c2)c2ccccc21 (stereo not given)
inactive: growth inhibition [1] 2.17% | growth inhibition [2] 0.69% | viability increase [3] -5.17% | viability [4] 48% | inhibition [7] 1.62% | RAM network inhibition [5] 1.98%

COCCNS(=O)(=O)c1ccc2c(c1)C(=O)c1cc(S(=O)(=O)NCCOC)ccc1-2
inactive: growth inhibition [1] -1.33% | growth inhibition [2] 0.015% | viability increase [3] -0.81% | viability [4] 96.4% | inhibition [7] 2.15% | RAM network inhibition [5] 3.45%

CCOC(=O)N1CCN(C(=O)CN(c2cccc(C(F)(F)F)c2)S(C)(=O)=O)CC1
inactive: growth inhibition [1] -9.57% | growth inhibition [2] -1.87% | viability increase [3] -4.09% | viability [4] 88.9% | inhibition [7] 0.905% | RAM network inhibition [5] 4.83%

CCOC(=O)C(C(=O)Nc1cccc(C)n1)C1CCCCC1 (stereo not given)
inactive: growth inhibition [1] -6.76% | growth inhibition [2] -0.005% | viability increase [3] 1.76% | viability [4] 88.1% | inhibition [7] 3.22% | RAM network inhibition [5] 2.72%

O=C(CCS(=O)(=O)c1ccccc1)Nc1nc2c(s1)COc1ccccc1-2
inactive: growth inhibition [1] -11.8% | growth inhibition [2] -10.9% | viability increase [3] -8.46% | inhibition [7] 1.32% | RAM network inhibition [5] 3.55%
active: viability [6] 5.88%

Cc1c(C(=O)N(C)Cc2ccccc2)oc2ccc(S(=O)(=O)N3CCCC3)cc12
inactive: growth inhibition [1] -18.8% | growth inhibition [2] -11.4% | viability increase [3] -5.85% | viability [6] 54.3% | inhibition [7] 0.18% | RAM network inhibition [5] 4.09%

C=C(C)Cn1c(CCCNC(=O)CCC)nc2ccccc21
inactive: growth inhibition [1] -14.9% | growth inhibition [2] 7.12% | viability increase [3] -0.37% | viability [6] 94.7% | inhibition [7] -0.295% | RAM network inhibition [5] 1.57%

c1csc(CNc2ncnc3sccc23)c1
inactive: growth inhibition [1] 3.62% | growth inhibition [2] -3.59% | viability increase [3] -2% | viability [4] 62.7% | inhibition [7] 2.05% | RAM network inhibition [5] 4.4%

CCCCn1c(C(C)NC(=O)c2cccs2)nc2ccccc21 (stereo not given)
inactive: growth inhibition [1] -10.5% | growth inhibition [2] -2.79% | viability increase [3] -3.37% | viability [6] 89% | inhibition [7] 1.42% | RAM network inhibition [5] 3.28%

O=C(CSc1nc2c(c(=O)n1-c1ccc(Cl)cc1)SCC2)N1CCCC1
inactive: growth inhibition [1] 1.32% | growth inhibition [2] 24.2% | viability increase [3] -4.23% | viability [4] 101% | inhibition [7] 1.31% | RAM network inhibition [5] 0.57%

Cc1cc(NC(=O)c2ccc3c(c2)C(=O)N(C2CCCCC2)C3=O)no1
inactive: growth inhibition [1] -4.59% | growth inhibition [2] -6.9% | viability increase [3] -6.76% | viability [4] 41.5% | RAM network inhibition [5] 3.39%

CCOC(=O)N1CCN(C(=O)c2oc3ccc(S(=O)(=O)N4CCOCC4)cc3c2C)CC1
inactive: growth inhibition [1] -6.53% | growth inhibition [2] -12.6% | viability increase [3] -4.64% | viability [4] 99.9% | inhibition [7] 2.71% | RAM network inhibition [5] 4.61%
